In series [1] the test system is Staphylococcus aureus. Put plainly: Bacteriostatic activity against Staphylococcus aureus K2068 overexpressing MepA. Type of series: functional. Put shortly: (§1)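 Broth microdilution MIC per CLSI guidance in LB, 37 °C, shaking 250 rpm, 24 hr; run in triplicate in three separate experiments. MIC taken as lowest inhibitor concentration with no growth. Compounds from DMSO stocks; untreated controls carry equal DMSO.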

Series [2] concerns the target T1, Protein translocase subunit SecA 1 (Staphylococcus aureus (strain NCTC 8325)) (UniProt O06446).
T1 sequence (whole entry): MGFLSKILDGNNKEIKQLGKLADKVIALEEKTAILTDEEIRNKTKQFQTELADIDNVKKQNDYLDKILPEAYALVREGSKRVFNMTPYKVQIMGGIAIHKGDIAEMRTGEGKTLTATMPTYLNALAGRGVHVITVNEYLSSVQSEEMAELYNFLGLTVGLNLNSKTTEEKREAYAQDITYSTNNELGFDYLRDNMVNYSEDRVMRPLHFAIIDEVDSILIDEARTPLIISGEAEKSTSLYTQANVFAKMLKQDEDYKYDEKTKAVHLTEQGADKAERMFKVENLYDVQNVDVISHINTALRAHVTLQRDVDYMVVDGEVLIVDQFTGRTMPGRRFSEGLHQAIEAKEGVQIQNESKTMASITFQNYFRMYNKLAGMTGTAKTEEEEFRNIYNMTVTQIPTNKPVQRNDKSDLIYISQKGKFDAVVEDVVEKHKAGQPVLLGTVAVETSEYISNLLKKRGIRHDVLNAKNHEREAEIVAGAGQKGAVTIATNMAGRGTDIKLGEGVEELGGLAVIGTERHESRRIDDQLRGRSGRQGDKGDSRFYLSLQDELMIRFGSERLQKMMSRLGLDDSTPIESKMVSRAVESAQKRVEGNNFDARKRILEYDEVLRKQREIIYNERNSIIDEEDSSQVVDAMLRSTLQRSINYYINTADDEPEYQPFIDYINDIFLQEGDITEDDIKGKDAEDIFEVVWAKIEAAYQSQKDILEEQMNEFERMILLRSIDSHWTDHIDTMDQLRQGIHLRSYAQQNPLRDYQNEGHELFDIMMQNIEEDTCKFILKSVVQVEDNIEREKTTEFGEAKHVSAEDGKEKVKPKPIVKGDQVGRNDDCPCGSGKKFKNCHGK
Put plainly: Inhibition of Staphylococcus aureus SecA1 assessed as reduction in secretion of TSST-1 at 10 uM by Western blot analysis. Put shortly: (§2)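 S. aureus Mu50 grown in LB at 37 °C; inhibitor added at mid-log phase and cultures sampled at several time points. Supernatants separated by centrifugation, filtered 0.45 μm, and probed by Western blot with antibodies to α-hemolysin, TSST-1 or enterotoxin B.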
A general note: Immunoblotting shows a protein as a band on a membrane.

Series [3] relates to Staphylococcus aureus. Put plainly: Bacteriostatic activity against NorA deficient Staphylococcus aureus K1758. In kind it is functional. Summed up:
as §1

Series [4] concerns Staphylococcus aureus. Put plainly: Potency index, ratio of MIC for tetracycline to MIC for test compound against Methicillin resistant Staphylococcus aureus. In kind it is functional.
The target in series [5] is T1, Protein translocase subunit SecA 1 (Staphylococcus aureus (strain NCTC 8325)). Put plainly: Inhibition of Staphylococcus aureus SecA1 assessed as reduction in secretion of enterotoxin B at 10 uM by Western blot analysis. Put shortly: as §2
The target in series [6] is T2, Protein translocase subunit SecA 1 (Staphylococcus aureus (strain NCTC 8325), UniProt O06446).
T2 sequence (O06446 whole entry): T1 sequence (whole entry)
Put plainly: Inhibition of Staphylococcus aureus ATCC 35556 SecA1 liposomal ion channel activity in Xenopus laevis oocytes incubated for 3 hrs measured by recording ion current for 1 min. Type of series: cell-based. Summed up: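 Xenopus laevis oocytes injected at animal pole with 50 nl containing 120 ng liposomes, 120 ng SaSecA1, 14 ng proOmpA, 2 mM ATP, 1 mM Mg(OAc)2 plus varying inhibitor. Incubated 3 hr at 23 °C, then ion current recorded continuously 1 min.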

In series [7] the test system is Staphylococcus aureus. Put plainly: Bacteriostatic activity against Staphylococcus aureus K2361 overexpressing NorA. Type of series: functional. Summed up: as §1
For series [8], the system named is Staphylococcus aureus. Put plainly: Bacteriostatic activity against Staphylococcus aureus Newman after 24 hrs. Type of series: functional. Put shortly: as §1
The test system of series [9] is Staphylococcus aureus. Put plainly: Bacteriostatic activity against Staphylococcus aureus Mu50 after 24 hrs. Type of series: functional. Conditions: Mu50, 24 h. Summed up:
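Broth microdilution per CLSI guidelines in LB. Inhibitor added to dilute early-log culture (OD600 ≈ 0.05), 37 °C, 250 rpm, 24 hrs. Run in triplicate in three separate experiments. MIC read as the lowest concentration with no growth.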

Series [10] relates to Staphylococcus aureus. Put plainly: Potency index, ratio of MIC for ampicillin to MIC for test compound against Methicillin resistant Staphylococcus aureus. Type of series: functional.
Series [11] concerns the target T2, Protein translocase subunit SecA 1. Put plainly: Inhibition of Staphylococcus aureus ATCC 35556 SecA1 liposome dependent proOmpA translocation incubated for 1.5 hrs measured by Western blot analysis. Put shortly: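 Per 0.1 ml: 50 mM Tris-HCl pH 7.6, 20 mM NH4Cl, 25 mM KCl, 2 mM Mg(OAc)2, ATP-regenerating system, 1.5 μg SaSecA1, 100 ng SecB, 120 ng proOmpA, 120 μg liposomes, with varying inhibitor; 30 °C, 1.5 hr. Translocated proOmpA scored as proteinase K-protected, quantified by Western blot; n = 3.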

In series [12] the test system is Staphylococcus aureus. Put plainly: Bacteriostatic activity against MepA deficient Staphylococcus aureus K2908. Type of series: functional. Put shortly: as §1
For series [13], the system named is Staphylococcus aureus. Put plainly: Bactericidal activity against Methicillin sensitive Staphylococcus aureus ATCC 6538 assessed as CFU reduction for 1 hr. In kind it is functional, organism-based. Put shortly: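 Log-phase LB cultures (OD600 ≈ 0.5) mixed with a range of inhibitor concentrations, shaken at 1,000 rpm, 37 °C, 1 hr, under normal room light. Cultures serially diluted in LB, plated on LB agar, incubated overnight at 37 °C. CFU counted; bactericidal effect taken as CFU reduction versus untreated control.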

The subject of series [14] is Staphylococcus aureus. Put plainly: Bactericidal activity against Methicillin resistant Staphylococcus aureus Mu50 assessed as CFU reduction at 30 uM for 1 hr. In kind it is functional. Put shortly: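 Log-phase Mu50 cultures (OD600 ≈ 0.5) mixed with a range of inhibitor concentrations, shaken 1,000 rpm at 37 °C for 1 hr under normal room light. Cultures then serially diluted in LB, plated on LB agar and incubated overnight at 37 °C. Activity expressed as reduction in CFU relative to untreated control containing matching DMSO.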

In series [15] the test system is Staphylococcus aureus. Put plainly: Bacteriostatic activity against Staphylococcus aureus ATCC 6538 after 24 hrs. The note with it: ATCC 6538, 24 h. Type of series: functional.
Series [16] has as its system Staphylococcus aureus. Put plainly: Potency index, ratio of MIC for norfloxacin to MIC for test compound against Methicillin resistant Staphylococcus aureus. In kind it is functional.
Series [17] has as its system Staphylococcus aureus. Put plainly: Potency index, ratio of MIC for erythromycin to MIC for test compound against Methicillin resistant Staphylococcus aureus. In kind it is functional.
In series [18] the test system is Staphylococcus aureus. Put plainly: Effect on general protein synthesis in Staphylococcus aureus Mu50 at 10 uM measured within 15 hrs. In kind it is ADME, organism-based. Conditions: in vivo.

≈ marks a conversion by molar mass, not a printed value. Calls of active or inactive are those of the source. Some results are limits rather than exact numbers.

The term MIC denotes the smallest concentration in the dilution series that meets the test's criterion for growth inhibition. In general, IC50 refers to the concentration that inhibits the measured activity by half. A high value points to weaker potency. As for `CCCCCCC1c2ccc(O)cc2Oc2cc(O)ccc21`, the minimum inhibitory concentration (MIC) in the series on Staphylococcus aureus [1], in the series on Staphylococcus aureus [3], against Staphylococcus aureus [7], against Staphylococcus aureus [8], against Staphylococcus aureus [9] and with Staphylococcus aureus [12] was 4 µg/mL (≈ 13.4 µM) throughout. The same compound showed an MIC against Staphylococcus aureus [15] of 4 µg/mL (≈ 13.4 µM). Moreover, the inhibition entry in series [2] and in [5] was “Active” each time. Besides, the Ratio in the series with Staphylococcus aureus [4] was found to be 7; with Staphylococcus aureus [10] it was 250; with Staphylococcus aureus [16], 7; in the series on Staphylococcus aureus [17] it was 250. For the same compound, the 50% inhibitory concentration (IC50) in [6] turned out to be 1 µM; in [11] it was 4 µM. Further, the figures for the Activity entry with Staphylococcus aureus [13], in the series with Staphylococcus aureus [14] and with Staphylococcus aureus [18] were “Dose-dependent effect”, above 3 log10CFU/ml and “Non-toxic”, respectively.

Values taken from ChEMBL document CHEMBL3734668, “Evaluation of small molecule SecA inhibitors against methicillin-resistant Staphylococcus aureus” (Bioorg Med Chem, 2015).
